Test results reported in article PMC4547362 (Molecular cancer therapeutics, 2015).
Read-outs that look alike come from different tables or passages of the source.

How the values were obtained:
Stat1 = conditions: cited from earlier work
Stat5 = conditions: cited from earlier work
Stat5a/b [1] = assay: Stat5a/b activation and transcriptional activity, side-by-side with IST5-002; format: cell-based
Stat3 [2] = target: T1, Stat3 (Homo sapiens, UniProt P40763); assay: IL-6-induced Stat3 nuclear translocation in DU145 cells, immunofluorescence; format: cell-based; conditions: IL-6 5 nM, IST5-002 even at 50 μM
T1 sequence (P40763 whole entry): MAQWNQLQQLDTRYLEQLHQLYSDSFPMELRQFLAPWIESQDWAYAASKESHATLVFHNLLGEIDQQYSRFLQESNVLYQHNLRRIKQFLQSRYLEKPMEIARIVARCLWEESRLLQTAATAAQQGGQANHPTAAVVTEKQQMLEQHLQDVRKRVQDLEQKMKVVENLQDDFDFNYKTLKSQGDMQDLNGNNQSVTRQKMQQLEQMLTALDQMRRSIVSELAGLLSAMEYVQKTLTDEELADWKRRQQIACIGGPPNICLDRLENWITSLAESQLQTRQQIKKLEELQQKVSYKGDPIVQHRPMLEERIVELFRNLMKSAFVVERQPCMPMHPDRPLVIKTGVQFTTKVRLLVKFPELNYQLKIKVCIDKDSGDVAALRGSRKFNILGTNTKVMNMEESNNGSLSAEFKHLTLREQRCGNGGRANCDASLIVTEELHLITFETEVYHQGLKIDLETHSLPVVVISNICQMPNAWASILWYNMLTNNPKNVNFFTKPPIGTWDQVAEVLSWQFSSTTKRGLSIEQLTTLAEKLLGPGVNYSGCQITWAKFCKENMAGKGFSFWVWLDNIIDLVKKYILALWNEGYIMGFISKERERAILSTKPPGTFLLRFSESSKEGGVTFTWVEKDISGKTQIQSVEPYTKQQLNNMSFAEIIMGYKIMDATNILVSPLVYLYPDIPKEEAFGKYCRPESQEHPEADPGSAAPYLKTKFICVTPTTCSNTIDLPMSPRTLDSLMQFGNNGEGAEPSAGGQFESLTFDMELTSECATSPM

Stat5a [3] = target: T2, Stat5a (Homo sapiens, UniProt P42229); assay: Stat5a luciferase reporter gene assay; format: cell-based; conditions: read-out: IC50, transcriptional activity of Stat5a; PC-3 cells, β-casein-luciferase, hPrl 10 nM 16 h
T2 sequence (P42229 1-794): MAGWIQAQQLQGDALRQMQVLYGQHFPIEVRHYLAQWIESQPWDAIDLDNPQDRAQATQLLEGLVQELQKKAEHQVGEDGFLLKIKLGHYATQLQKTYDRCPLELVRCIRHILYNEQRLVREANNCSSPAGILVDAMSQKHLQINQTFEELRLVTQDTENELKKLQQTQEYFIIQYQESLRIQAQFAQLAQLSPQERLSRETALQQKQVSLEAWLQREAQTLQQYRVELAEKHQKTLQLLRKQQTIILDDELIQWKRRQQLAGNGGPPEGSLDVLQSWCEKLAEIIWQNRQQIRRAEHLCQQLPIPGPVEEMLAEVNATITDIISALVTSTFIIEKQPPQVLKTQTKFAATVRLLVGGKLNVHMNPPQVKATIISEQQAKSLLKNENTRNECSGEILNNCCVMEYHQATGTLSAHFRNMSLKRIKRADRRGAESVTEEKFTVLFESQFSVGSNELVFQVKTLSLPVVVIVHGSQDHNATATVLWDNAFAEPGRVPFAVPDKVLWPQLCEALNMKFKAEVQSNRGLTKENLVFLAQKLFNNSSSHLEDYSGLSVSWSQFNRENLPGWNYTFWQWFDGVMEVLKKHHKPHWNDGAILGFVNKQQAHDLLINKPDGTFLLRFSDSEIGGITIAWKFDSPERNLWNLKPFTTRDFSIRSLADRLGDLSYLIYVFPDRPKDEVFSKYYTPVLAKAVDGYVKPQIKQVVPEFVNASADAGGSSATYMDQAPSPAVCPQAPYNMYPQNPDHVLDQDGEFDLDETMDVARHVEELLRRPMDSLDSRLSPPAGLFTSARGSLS

Stat5b = Stat5b (Homo sapiens, UniProt P51692); assay: Stat5b luciferase reporter gene assay; format: cell-based; conditions: read-out: IC50, transcriptional activity of Stat5b; PC-3 cells, β-casein-luciferase, hPrl 10 nM 16 h
Stat5b, sequence (P51692 whole entry, species assumed): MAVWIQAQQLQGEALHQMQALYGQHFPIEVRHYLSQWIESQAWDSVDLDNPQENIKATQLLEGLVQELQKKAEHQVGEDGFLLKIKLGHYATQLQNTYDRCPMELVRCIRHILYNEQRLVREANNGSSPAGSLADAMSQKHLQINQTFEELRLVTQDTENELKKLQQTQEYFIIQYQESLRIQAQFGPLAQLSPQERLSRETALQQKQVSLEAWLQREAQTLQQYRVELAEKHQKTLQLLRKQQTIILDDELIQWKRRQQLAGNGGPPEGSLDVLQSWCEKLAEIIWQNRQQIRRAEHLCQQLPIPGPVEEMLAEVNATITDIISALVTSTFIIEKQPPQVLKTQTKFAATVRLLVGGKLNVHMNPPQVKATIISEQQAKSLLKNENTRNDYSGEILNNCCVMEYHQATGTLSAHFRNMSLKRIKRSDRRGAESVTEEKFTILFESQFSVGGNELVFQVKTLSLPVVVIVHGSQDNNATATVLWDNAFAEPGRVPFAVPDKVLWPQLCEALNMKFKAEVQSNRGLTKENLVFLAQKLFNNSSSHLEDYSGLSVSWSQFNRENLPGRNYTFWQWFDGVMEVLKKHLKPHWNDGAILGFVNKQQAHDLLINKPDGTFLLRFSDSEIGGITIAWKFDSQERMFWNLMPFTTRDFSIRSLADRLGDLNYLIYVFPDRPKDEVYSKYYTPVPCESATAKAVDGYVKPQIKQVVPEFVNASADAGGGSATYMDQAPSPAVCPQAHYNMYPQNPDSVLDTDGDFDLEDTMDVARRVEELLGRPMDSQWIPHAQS

Stat5a/b [4] = target: T3, Stat5a/b (Homo sapiens, UniProt P42229+P51692); assay: Bcr-Abl-driven Stat5a/b phosphorylation in K562 cells, immunoblot; format: cell-based; conditions: 3 h
T3 sequence (P51692 whole entry, one chain of several): as the sequence (P51692 whole entry, species assumed) above

Bcr-Abl = Bcr-Abl (Homo sapiens, UniProt P00519+P11274); assay: Bcr-Abl tyrosine phosphorylation in K562 cells, immunoblot; format: cell-based
Stat5a/b [5] = target: Stat5a/b (Mus musculus, UniProt P42230+P42232); format: cell-based; conditions: read-out: IC50, phosphorylation of Stat5a/b; HC-11 cells, 2 h, then hPrl 30 min
Stat5a/b [6] = target: T3, Stat5a/b; assay: Cell-based immunoassay for tyrosine-phosphorylated Stat5a/b in T47D cells; conditions: read-out: IC50, phosphorylation of Stat5a/b, 2 h, then hPrl
Jak2 = Jak2 (Homo sapiens, UniProt O60674); assay: Jak2 phosphorylation in CWR22Rv1 cells, immunoprecipitation and immunoblot; format: cell-based
Jak2, sequence (O60674 whole entry): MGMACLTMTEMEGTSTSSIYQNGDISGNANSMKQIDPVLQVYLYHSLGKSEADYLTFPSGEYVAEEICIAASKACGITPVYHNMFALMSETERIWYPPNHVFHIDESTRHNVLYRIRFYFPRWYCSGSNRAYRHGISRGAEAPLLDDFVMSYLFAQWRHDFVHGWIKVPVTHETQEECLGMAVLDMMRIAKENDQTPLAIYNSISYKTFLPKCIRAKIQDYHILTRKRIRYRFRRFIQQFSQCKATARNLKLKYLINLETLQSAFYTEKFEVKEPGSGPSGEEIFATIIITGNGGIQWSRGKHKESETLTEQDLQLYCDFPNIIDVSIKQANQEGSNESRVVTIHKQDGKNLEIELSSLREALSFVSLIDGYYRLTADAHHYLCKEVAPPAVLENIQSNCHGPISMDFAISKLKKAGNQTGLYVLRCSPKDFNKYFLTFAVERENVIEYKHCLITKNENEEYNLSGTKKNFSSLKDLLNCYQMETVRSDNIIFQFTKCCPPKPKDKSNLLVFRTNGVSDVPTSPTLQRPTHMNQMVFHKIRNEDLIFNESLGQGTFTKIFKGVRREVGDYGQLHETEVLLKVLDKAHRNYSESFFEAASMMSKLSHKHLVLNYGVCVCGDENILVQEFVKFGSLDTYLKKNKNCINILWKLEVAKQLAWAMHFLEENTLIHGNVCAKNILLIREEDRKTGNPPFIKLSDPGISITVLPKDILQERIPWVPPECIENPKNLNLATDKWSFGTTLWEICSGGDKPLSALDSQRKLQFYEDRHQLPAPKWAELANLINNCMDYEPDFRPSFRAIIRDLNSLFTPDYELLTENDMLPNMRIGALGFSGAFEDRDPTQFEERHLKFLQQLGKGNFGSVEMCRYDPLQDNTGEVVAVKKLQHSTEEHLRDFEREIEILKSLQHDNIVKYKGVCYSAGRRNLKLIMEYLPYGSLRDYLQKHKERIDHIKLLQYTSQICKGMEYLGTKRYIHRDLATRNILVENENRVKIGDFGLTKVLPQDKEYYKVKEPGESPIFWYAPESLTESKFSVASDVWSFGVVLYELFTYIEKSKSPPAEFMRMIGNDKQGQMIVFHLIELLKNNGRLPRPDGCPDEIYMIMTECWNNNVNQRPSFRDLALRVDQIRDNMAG

panel of 50 kinases = assay: Kinase activity profiling; format: biochemical; conditions: 1 μM final concentration
Method in brief: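 Split-luciferase binding format, with the test compound first checked for false-positive activity against split-luciferase. Each Cfluc-kinase was co-translated with Fos-Nfluc in rabbit reticulocyte lysate at 30 C for 90 min. Lysate was incubated 30 min at room temperature with DMSO or 1 μM (final) test compound, then 1 h with a kinase-specific probe.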

Stat5a [7] = target: T2, Stat5a; assay: Stat5a dimerization by co-immunoprecipitation in PC-3 cells; format: cell-based; conditions: read-out: IC50, Stat5a dimerization, FLAG- and MYC-tagged Stat5a, hPrl 10 nM 30 min
Stat5a [8] = target: T2, Stat5a; assay: Prl-induced nuclear translocation of Stat5a in PC-3 cells, immunofluorescence; format: cell-based; conditions: 2 h, hPrl 10 nM 30 min
Method in brief: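 PC-3 cells were infected with adenoviral wild-type Stat5a and prolactin receptor (MOI 4), serum-starved, pretreated 2 h with test compound or control compound, and stimulated 30 min with 10 nM prolactin. Fixed cells were stained with rabbit anti-Stat5 pAb (1:200) and fluorescein goat anti-rabbit IgG (1:200).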

Stat5a/b [9] = target: Stat5a/b (Homo sapiens, UniProt P42229); assay: EMSA of Stat5a/b binding to DNA; format: cell-based; conditions: 25 μM, COS-7 cells, compared to Ctrl-treated cells
Method in brief: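 COS-7 cells were transiently co-transfected with Stat5a and prolactin receptor plasmids, then serum-starved 10 h. They were pretreated 2 h with test compound or control compound and stimulated 30 min with 10 nM human prolactin. DNA binding was probed with the beta-casein gene Stat5 response element.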

Stat3 [10] = target: T1, Stat3; assay: Stat3 luciferase reporter assay in LNCaP cells; format: cell-based; conditions: 6.0 μM, IL-6 50 ng/ml 16 h
Method in brief: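 LNCaP cells were co-transfected with Stat3 (0.25 μg), IL-6 receptor (0.25 μg), Stat3-luciferase reporter (0.5 μg) and a normalisation plasmid (0.025 μg). Cells were serum-starved 10 h, pretreated with 6.0 μM test compound or control compound, and stimulated 16 h with 50 ng/ml IL-6. Relative luciferase activity is reported as the mean ± S.E. of three independent experiments run in triplicate.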

Bcl-xL and cyclin D1 = assay: Expression of Stat5a/b target genes cyclin D1 and Bcl-xL in PC cells, immunoblot; format: cell-based, human; conditions: CWR22Rv1 and LNCaP cells, 48 h or 25 μM time course
[11] = tested on: Stat5a/b target genes in K562 cells; assay: RNA expression profiling of K562 cells; format: cell-based; conditions: 5 μM, 48 h
Method in brief: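 RNA from vehicle- and test compound-treated cells, alongside Stat5a/b-shRNA and scramble-shRNA cells, was profiled in triplicate on Affymetrix Human Gene 1.0 ST arrays. Differential expression versus the matching control used t-tests with false discovery rate correction.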

CWR22Rv1 cells [12] = assay: Dead cell count by trypan blue exclusion, CWR22Rv1; format: cell-based, human; conditions: 25 μM, 24 h
CWR22Rv1 cells [13] = assay: Nucleosomal DNA fragmentation ELISA, CWR22Rv1; format: cell-based, human; conditions: 25 μM, 24 h, CWR22Rv1, parallel wells
caspase-3 = assay: Caspase-3 activation assay, CWR22Rv1; format: cell-based, human; conditions: 12.5 μM, CWR22Rv1, 72 h
Method in brief: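 CWR22Rv1 cells were exposed to 12.5 μM test compound or vehicle for set periods. Caspase-3 was captured with anti-caspase-3 mAb, and its cleavage of AFC substrate was read fluorometrically at 505 nm. In the rescue arm, cells were first infected with adenovirus carrying constitutively active Stat5a (MOI 2).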

LNCaP and CWR22Rv1 cells = assay: Cell cycle analysis of PC cells; format: cell-based, human; conditions: LNCaP and CWR22Rv1, 72 h
Method in brief: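 LNCaP and CWR22Rv1 cells were treated with test compound, vehicle or control compound for up to 72 h. Cells were fixed, stained with propidium iodide plus RNase A, and analysed by flow cytometry in the FL-2 channel.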

CWR22Rv1 cells [14] = assay: Viability of CWR22Rv1 cells after Stat5a/b shRNA or control shRNA, trypan blue; format: cell-based, human; conditions: 12.5 μM, 48 h
[15] = tested on: A549, CAPAN, T47D, HT1080, HepG2, COS-7, RC170N, CWR22Rv1, K562 cells; format: cell-based
[16] = tested on: CWR22Rv1 xenograft tumors; assay: CWR22Rv1 prostate cancer xenograft tumor growth in nude mice; format: in vivo; conditions: for decrease of nuclear Stat5a/b content in tumors: compared to vehicle (HPC)
Method in brief: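 Castrated male athymic nude mice got 60-day sustained-release DHT pellets 3 days before s.c. flank inoculation of 1.5 × 10⁷ CWR22Rv1 cells in Matrigel (one tumor/mouse). After one week, mice were randomised (10/group) to daily i.p. test compound in 0.3% HPC (25, 50, 100 mg/kg), HPC alone or no treatment for 10 days. Tumors were measured three times weekly; volume = 3.14 × length × width × depth/6. Nuclear Stat5/Stat3 in harvested tumors were compared by mixed-model ANOVA with Bonferroni-adjusted pairwise tests.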

patient-derived PCs = assay: Ex vivo organ explant culture of patient-derived prostate cancers; set-up: species or system human; conditions: 7 days ex vivo explant organ culture
Method in brief: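 Patient-derived prostate cancers from radical prostatectomies (n=11, Gleason 7) were grown as explant organ cultures for 7 days with test compound or control compound at set concentrations. A pre-culture zero sample was formalin-fixed for baseline nuclear Stat5a/b. Explants were scored by Stat5a/b immunohistochemistry and TUNEL.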

[17] = tested on: K562, KCL22 and BV173 cells (parental and imatinib-resistant); assay: Growth of CML cell lines, trypan blue cell counts and colony formation; format: cell-based; conditions: 5 μM, trypan blue exclusion and colony formation assay
[18] = tested on: CML-blast crisis cell lines; assay: Cell cycle analysis of CML cells; format: cell-based; conditions: 5 μM, 48 h
primary CML cells = assay: Colony formation of primary CML-chronic phase cells from patients; format: cell-based, human; conditions: three CML-chronic phase patients, methylcellulose
PAK1/2 = PAK1/2 (Homo sapiens, UniProt Q13153+Q13177)
PAK1/2, sequence (Q13153 whole entry): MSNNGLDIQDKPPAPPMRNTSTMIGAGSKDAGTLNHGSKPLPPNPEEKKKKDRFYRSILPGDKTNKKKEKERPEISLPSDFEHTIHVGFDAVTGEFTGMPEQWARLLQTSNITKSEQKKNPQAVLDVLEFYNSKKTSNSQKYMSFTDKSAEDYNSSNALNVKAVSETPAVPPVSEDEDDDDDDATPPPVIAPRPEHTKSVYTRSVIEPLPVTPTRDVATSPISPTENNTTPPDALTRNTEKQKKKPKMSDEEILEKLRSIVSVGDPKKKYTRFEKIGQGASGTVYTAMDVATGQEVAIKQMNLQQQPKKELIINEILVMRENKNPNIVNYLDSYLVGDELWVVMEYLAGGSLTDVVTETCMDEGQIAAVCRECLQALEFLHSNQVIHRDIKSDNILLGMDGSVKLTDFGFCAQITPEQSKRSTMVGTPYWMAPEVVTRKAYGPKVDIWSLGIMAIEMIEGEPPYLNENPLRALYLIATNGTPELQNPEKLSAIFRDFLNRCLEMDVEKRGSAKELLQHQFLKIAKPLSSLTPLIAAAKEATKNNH
PAK1/2, sequence (Q13177 whole entry): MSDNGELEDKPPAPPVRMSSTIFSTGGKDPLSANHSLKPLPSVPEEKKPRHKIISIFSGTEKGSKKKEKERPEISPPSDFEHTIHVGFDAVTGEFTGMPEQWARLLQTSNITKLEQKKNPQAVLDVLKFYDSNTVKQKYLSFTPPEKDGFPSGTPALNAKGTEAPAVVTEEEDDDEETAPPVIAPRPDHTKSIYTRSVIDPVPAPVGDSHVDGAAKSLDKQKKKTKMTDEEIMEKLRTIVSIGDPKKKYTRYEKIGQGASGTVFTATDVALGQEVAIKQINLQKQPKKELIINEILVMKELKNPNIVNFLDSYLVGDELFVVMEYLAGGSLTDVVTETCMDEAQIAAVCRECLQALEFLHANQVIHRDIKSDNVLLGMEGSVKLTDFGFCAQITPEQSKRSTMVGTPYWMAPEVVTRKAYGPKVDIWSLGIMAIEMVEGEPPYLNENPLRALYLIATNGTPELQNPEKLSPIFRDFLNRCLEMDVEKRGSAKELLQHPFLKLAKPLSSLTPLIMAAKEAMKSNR

[19] = tested on: SUP-B15, 12878 and 3798 cell lines; assay: Cell viability; conditions: 48 h, MTT
[20] = side-by-side with IST5-002, data not shown

Nc1nc(F)nc2c1ncn2[C@@H]1O[C@H](CO)[C@@H](O)[C@@H]1O [Fludarabine, fludarabine]
Stat1 phosphorylation and activation (Stat1): inhibit
Stat5 activity (Stat5): not affecting

Nc1nc2c(ncn2[C@@H]2O[C@H](COP(=O)(O)O)[C@@H](O)[C@H]2O)c(=O)[nH]1 [GMP]
effect on Stat5a/b activation and transcriptional activity (Stat5a/b [1]; [20]): no effect

Cc1cc(Nc2nc(N[C@@H](C)c3ncc(F)cn3)ncc2Cl)n[nH]1 [AZD1480, reference compound]
Stat3 nuclear translocation (Stat3 [2]): effectively suppressed

Nc1ncnc2c1ncn2[C@@H]1O[C@H](COP(=O)(O)O)[C@@H](O)[C@H]1O [AMP]
effect on Stat5a/b activation and transcriptional activity (Stat5a/b [1]; [20]): no effect

O=P(O)(O)OC[C@H]1O[C@@H](n2cnc3c(NCc4ccccc4)ncnc32)[C@H](O)[C@@H]1O [IST5-002, N6-benzyladenosine-5-monophosphate]
IC50 (Stat5a [3]): 1.5 µM
IC50 (Stat5b): 3.5 µM
concentration that blocked Bcr-Abl-induced Stat5a/b phosphorylation (Stat5a/b [4]): 5 µM
Bcr-Abl tyrosine phosphorylation levels (Bcr-Abl): did not affect
IC50 (Stat5a/b [5]): 12 µM
IC50 (Stat5a/b [6]): 24.8 µM
Phosphorylation of Jak2 (Jak2): unaffected
inhibition of kinases in a panel of 50 kinases (panel of 50 kinases): no specific inhibition
IC50 (Stat5a [7]): 11 µM
concentration that abrogated Stat5a nuclear translocation (Stat5a [8]): 15 µM
reduction of binding of Stat5a/b to its DNA target sequence (Stat5a/b [9]): approximately 50%
Stat3 nuclear translocation (Stat3 [2]): no demonstrable effect
transcriptional activity of Stat3 (Stat3 [10]): failed to block
expression of Bcl-xL and cyclin D1 (Bcl-xL and cyclin D1): reduced expression
CISH expression change [11]: −2.3 fold
Cyclin D2 expression change [11]: −2.3 fold
Myc expression change [11]: −1.7 fold
Pim1 expression change [11]: −1.7 fold
Pim2 expression change [11]: −1.7 fold
SOCS3 expression change [11]: −1.3 fold
TRIB2 expression change [11]: −1.4 fold
increase in dead cells (CWR22Rv1 cells [12]): 5 fold
increase of nucleosomal DNA fragmentation (CWR22Rv1 cells [13]): 230%
increase in caspase-3 activation (caspase-3): 3 fold
fraction of dead cells (sub-G1) in cell cycle analysis (LNCaP and CWR22Rv1 cells): increased the fraction of dead cells
viability of CWR22Rv1 cells depleted of Stat5a/b (shStat5a/b) (CWR22Rv1 cells [14]): did not further affect
decrease in the number of viable PC cells expressing control shRNA (CWR22Rv1 cells [14]; CWR22Rv1): 40%
viability of cell lines from other tissues ([15]; A549, CAPAN, T47D, HT1080, HepG2, COS-7): not affected
viability of cells with high Stat5a/b activation ([15]; CWR22Rv1 and K562, side-by-side): suppressed viability
viability of cell lines with low or no Stat5a/b activation ([15]; RC170N normal prostate epithelial cell line, HT1080): did not affect viability
decrease of nuclear Stat5a/b content in tumors ([16]; 25 mg/kg i.p. daily): 60%
decrease of nuclear Stat5a/b content in tumors ([16]; 50 mg/kg i.p. daily): 78%
decrease of nuclear Stat5a/b content in tumors ([16]; 100 mg/kg i.p. daily): 90%
Tumor growth ([16]; 25, 50 or 100 mg/kg i.p. daily, all treatment groups vs control groups): significantly (P<0.001) suppressed
viable tumor cells in xenograft tumors ([16]; IST5-002 groups vs. vehicle): massive loss of viable tumor cells
Intratumor levels of nuclear Stat3 ([16]; any of the doses tested): not altered
patient-derived PCs that responded by extensive loss of viable epithelium (patient-derived PCs): Eight out of 11
concentration at which loss of viable epithelium started (patient-derived PCs; responders): 25 µM
growth of imatinib-sensitive and -resistant CML cells [17]: blocked the growth
apoptosis in cell cycle analysis [18]: increase in apoptosis
number of viable colonies of primary CML cells (primary CML cells): dramatic decrease
activity of PAK1/2 (PAK1/2): no specific inhibition
viability of EBV-immortalized B-cells that express no active Stat5a/b ([19]; 12878, 3798 cell lines): only marginal or no effect
viability of SUP-B15 (Bcr-Abl-driven ALL cell line) [19]: decreased viability

Nc1ncnc2c1ncn2[C@@H]1O[C@@H]2COP(=O)(O)O[C@H]2[C@H]1O [cyclic AMP]
effect on Stat5a/b activation and transcriptional activity (Stat5a/b [1]): no effect
